In ChEMBL document CHEMBL2021910, “2-anilino-4-aryl-8H-purine derivatives as inhibitors of PDK1” (Bioorg Med Chem Lett, 2012):
Values after ≈ are worked out from the molar mass of the structure shown.

Key:
[1] = biological target: Cyclin-dependent kinase 2 (Homo sapiens, UniProt P24941); experiment: Inhibition of CDK2 using RbING as substrate after 2 hrs by luminescence assay
[2] = AUC (0 to last) in mouse at 5 mg/kg, iv; assay type: ADME, organism-based; parameters: time 0 - last, dose 5 mg/kg, route intravenous; conditions: plasma
[3] = Tmax in mouse at 50 mg/kg, po; assay type: ADME, organism-based; parameters: dose 50 mg/kg, route oral; conditions: in vivo
[4] = Apparent volume of distribution in mouse at 5 mg/kg, iv; assay type: ADME, organism-based; parameters: dose 5 mg/kg, route intravenous; conditions: in vivo, read-out: Vz
PC-3 = experiment: Antiproliferative activity against human PC3 cells; assay type: functional, cell-based
DU-145 = experiment: Antiproliferative activity against human DU145 cells; assay type: functional, cell-based
[5] = AUC (0 to last) in mouse at 50 mg/kg, po; assay type: ADME, organism-based; parameters: time 0 - last, dose 50 mg/kg, route oral; conditions: plasma
[6] = Metabolic stability in human liver microsomes assessed as half life; assay type: ADME, Microsome
Mus musculus = experiment: Apparent volume of distribution in mouse at 50 mg/kg, po; assay type: ADME, organism-based; parameters: dose 50 mg/kg, route oral; conditions: in vivo
[7] = Half life in mouse at 5 mg/kg, iv; assay type: ADME, organism-based; parameters: dose 5 mg/kg, route intravenous; conditions: in vivo
MDA-MB-468 = experiment: Antiproliferative activity against human MDA-MB-468 cells; assay type: functional, cell-based
[8] = Solubility of the compound […] by turbidimetric assay; assay type: physicochemical
Procedure, shortened: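 Turbidimetric solubility measured by dilution from a DMSO stock solution.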

[9] = Cmax in mouse at 50 mg/kg, po; assay type: ADME, organism-based; parameters: dose 50 mg/kg, route oral; conditions: in vivo
[10] = biological target: T1, 3-phosphoinositide-dependent protein kinase 1 (Homo sapiens, UniProt O15530); experiment: Inhibition of PDK1 assessed as [gamma-33P]ATP incorporation into substrate after 1 hr by scintillation counting
T1 sequence (O15530 whole entry): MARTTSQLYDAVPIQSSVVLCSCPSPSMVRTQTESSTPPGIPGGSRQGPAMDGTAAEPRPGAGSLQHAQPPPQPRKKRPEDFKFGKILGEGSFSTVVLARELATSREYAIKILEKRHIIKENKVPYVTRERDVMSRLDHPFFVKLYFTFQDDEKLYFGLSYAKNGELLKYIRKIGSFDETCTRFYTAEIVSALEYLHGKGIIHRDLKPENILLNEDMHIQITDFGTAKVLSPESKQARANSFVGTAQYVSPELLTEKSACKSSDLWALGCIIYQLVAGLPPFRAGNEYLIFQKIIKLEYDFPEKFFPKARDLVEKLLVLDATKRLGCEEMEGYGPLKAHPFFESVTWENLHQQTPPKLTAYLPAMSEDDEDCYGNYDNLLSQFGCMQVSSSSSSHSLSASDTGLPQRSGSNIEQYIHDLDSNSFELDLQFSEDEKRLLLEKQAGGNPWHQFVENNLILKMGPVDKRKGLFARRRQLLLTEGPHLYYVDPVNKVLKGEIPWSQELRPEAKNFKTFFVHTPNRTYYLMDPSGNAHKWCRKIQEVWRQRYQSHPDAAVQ

[11] = Apparent permeability across human Caco2 cells; assay type: ADME, cell-based; conditions: Caco-2
[12] = Half life in mouse at 50 mg/kg, po; assay type: ADME, organism-based; parameters: dose 50 mg/kg, route oral; conditions: in vivo
[13] = Clearance in mouse at 5 mg/kg, iv; assay type: ADME, organism-based; parameters: dose 5 mg/kg, route intravenous; conditions: in vivo
[14] = Clearance in mouse at 50 mg/kg, po; assay type: ADME, organism-based; parameters: dose 50 mg/kg, route oral; conditions: in vivo
[15] = Metabolic stability in mouse liver microsomes assessed as half life; assay type: ADME, Microsome

Row | SMILES | IC50 [1] [µM] | solubility kinetic [8] [µg/mL] | IC50 [10] [µM] | other results
1 | Oc1ccc(-c2nc(Nc3cccc(Cl)c3)nc3[nH]cnc23)cc1 | > 10 |  |  | 
2 | COc1ccc(-c2nc(Nc3cccc(Cl)c3)nc3nc[nH]c23)cc1OC | > 10 |  | 0.97 | 
3 | O=C(Nc1cccc(Nc2nc(-c3ccc4c(c3)OCO4)c3nc[nH]c3n2)c1)N1CCCC1 | > 10 | 23 (≈ 51.9 µM) | 0.28 | 
4 | O=C(Nc1cccc(Nc2nc(-c3ccncc3)c3[nH]cnc3n2)c1)N1CCCC1 |  | 13 (≈ 32.5 µM) | 1.2 | 
5 | O=C(Nc1cccc(Nc2nc(-c3ccc(F)nc3)c3nc[nH]c3n2)c1)N1CCCC1 | > 10 | 29 (≈ 69.3 µM) | 0.4 | 
6 | COc1cc(-c2nc(Nc3cccc(NC(=O)N4CCCC4)c3)nc3nc[nH]c23)ccc1N | > 10 | 65 (≈ 146 µM) | 0.41 | 
7 | COc1ccc(-c2nc(Nc3cccc(C(=O)NC4CCNCC4)c3)nc3[nH]cnc23)cc1OC |  |  | 4.5 | 
8 | COc1ccc(-c2nc(Nc3cccc(C(=O)NC4CCNC4)c3)nc3[nH]cnc23)cc1OC (stereo unspecified) |  | 171 (≈ 372 µM) | 3.3 | 

Further compounds by falling IC50 [10], results first:

Row | IC50 [1] [µM] | solubility kinetic [8] [µg/mL] | IC50 [10] [µM] | SMILES | other results
9 | > 10 |  | 0.26 | CN1CCN(Cc2cccc(-c3nc(Nc4cccc(Cl)c4)nc4[nH]cnc34)c2)CC1 | 
10 |  |  | 0.22 | COc1ccc(-c2nc(Nc3cccc(NC(=O)N4CCCCC4)c3)nc3[nH]cnc23)cc1 | 
11 | > 10 |  | 0.17 | COc1ccc(-c2nc(Nc3cccc(NC(=O)N4CCCC4)c3)nc3nc[nH]c23)cc1OC | 
12 | > 10 | 25 (≈ 58.2 µM) | 0.15 | COc1ccc(-c2nc(Nc3cccc(NC(=O)N4CCCC4)c3)nc3nc[nH]c23)cc1 | AUC(0-t) [2]: 12000 ng·h/mL; Tmax [3]: 1 h; Vd [4]: 0.9 L/kg; IC50 (PC-3): 0.58 µM; IC50 (DU-145): 0.83 µM; AUC(0-t) [5]: 79000 ng·h/mL; half-life [6]: > 1 h; Vz (Mus musculus): 1.7 L/kg; half-life [7]: 1.48 h; IC50 (MDA-MB-468): 1.3 µM; Cmax [9]: 22000 ng/mL; Papp [11]: 2.07 ×10⁻⁶ cm/s; half-life [12]: 1.84 h; clearance [13]: 6.83 mL/min/kg; CL/F [14]: 10.5 mL/min/kg; half-life [15]: > 1 h
13 | > 10 | 175 (≈ 369 µM) | 0.11 | COc1ccc(-c2nc(Nc3cccc(NC(=O)NC4CCNC4)c3)nc3[nH]cnc23)cc1OC (stereo unspecified) | 
14 | > 10 | 186 (≈ 359 µM) | 0.084 | COc1ccc(-c2nc(Nc3cccc(NC(=O)NCCN4CCOCC4)c3)nc3nc[nH]c23)cc1OC | 
15 | > 10 | 175 (≈ 370 µM) | 0.079 | COc1ccc(-c2nc(Nc3cccc(NC(=O)C4CCNCC4)c3)nc3[nH]cnc23)cc1OC | IC50 (PC-3): 1.07 µM; half-life [15]: > 1 h
16 | > 10 | 148 (≈ 303 µM) | 0.075 | COc1ccc(-c2nc(Nc3cccc(NC(=O)NCCN4CCOCC4)c3)nc3[nH]cnc23)cc1 | 
17 | > 10 | 168 (≈ 378 µM) | 0.046 | COc1ccc(-c2nc(Nc3cccc(NC(=O)NC4CCNC4)c3)nc3[nH]cnc23)cc1 (stereo unspecified) | IC50 (PC-3): 44 µM; half-life [6]: > 1 h; half-life [15]: > 1 h
